Experimental data as given in PMC8904266 (Drug Design, Development and Therapy, 2022).
Values joined by “and” are separate entries in the source; they are usually repeats but may differ in a detail not shown here. Identical values can stand only once.

Key:
caspase-3 = test: Western blot analysis, caspase-3; format: cell-based, human; conditions: HepG-2, 9.52 µM, 48 h
In short: (§1)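 HepG-2 treated 48 h with 9.52 µM test compound or DMSO control. Lysed at pH 7.4 (Tris, EDTA, EGTA, NaCl, NP-40, Triton X-100, protease/phosphatase inhibitors), freeze-thawed at −80 °C, sonicated and centrifuged. 30 µg protein run on SDS-PAGE and blotted to PVDF. Primary antibody 1:1000 overnight at 4 °C; HRP secondary 1:2000. ECL detection; bands normalized to β-actin, control set to 1; mean ± SEM, n=3.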

HepG-2 cells [1] = test: Annexin V-FITC/PI apoptosis assay; format: cell-based, human
In short: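 HepG-2 cells seeded and incubated 24 h, then exposed to test compound at 9.52 µM. Harvested cells washed 3× in PBS, […] double-stained with Annexin V-FITC/propidium iodide for 20 min in the dark. Early/late apoptotic and necrotic fractions measured by flow cytometry. Mean ± SEM of 3 experiments; unpaired t-test versus untreated control.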

BAX/Bcl-2 ratio = test: Western blot analysis, BAX/Bcl-2 ratio; format: cell-based, human; conditions: HepG-2, 9.52 µM, 48 h
In short: as §1

HepG-2 hepatoma cells = test: In vitro antitumor MTT assay, HepG-2; format: cell-based, human; conditions: WISH versus HepG-2
In short: (§2)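 ATCC cell lines grown in RPMI-1640 with 10% FBS, penicillin/streptomycin, at 37 °C and 5% CO2. Seeded at 1.0×10^4 cells/well for 48 h, then treated 24 h with a range of test compound concentrations. MTT (5 mg/mL solution) added for 4 h; formazan dissolved in DMSO and read at 570 nm. IC50 from percent viability; mean ± S.D. of three separate experiments.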

p53 = test: Western blot analysis, p53; format: cell-based, human; conditions: 48 h
In short: as §1

MDA breast cancer cells = test: In vitro antitumor MTT assay, MDA; format: cell-based, human
In short: as §2

[2] = system: Caco-2 colon cancer cells; test: In vitro antitumor MTT assay, Caco-2; format: cell-based, human; conditions: Homo sapiens, Caco-2, 24 h, read-out: IC50 Caco-2
In short: as §2

[3] = In vitro antitumor MTT assay, Caco-2; format: cell-based, human; conditions: human, Caco-2
In short: as §2

BAX = test: Western blot analysis, BAX; format: cell-based, human; conditions: HepG-2, 9.52 µM, 48 h
In short: as §1

HepG-2 cells [4] = test: Cell cycle analysis; format: cell-based, human; conditions: HepG-2, 9.52 µM, 48 h
Bcl-2 = test: Western blot analysis, Bcl-2; format: cell-based, human; conditions: HepG-2, 9.52 µM, 48 h
In short: as §1

VEGFR-2 kinase = VEGFR-2 kinase (Homo sapiens, UniProt P35968); test: biochemical; conditions: VEGFR-2, IC50, VEGFR-2 Kinase Assay Kit (BPS-Bioscience), luminescence
WISH normal cell line = test: Cytotoxic effect against normal cell line; format: cell-based; conditions: read-out: IC50 WISH
A549 lung cancer cells = test: In vitro antitumor MTT assay, A549; format: cell-based, human
In short: as §2

Chain of VEGFR-2 kinase (P35968 20-1356): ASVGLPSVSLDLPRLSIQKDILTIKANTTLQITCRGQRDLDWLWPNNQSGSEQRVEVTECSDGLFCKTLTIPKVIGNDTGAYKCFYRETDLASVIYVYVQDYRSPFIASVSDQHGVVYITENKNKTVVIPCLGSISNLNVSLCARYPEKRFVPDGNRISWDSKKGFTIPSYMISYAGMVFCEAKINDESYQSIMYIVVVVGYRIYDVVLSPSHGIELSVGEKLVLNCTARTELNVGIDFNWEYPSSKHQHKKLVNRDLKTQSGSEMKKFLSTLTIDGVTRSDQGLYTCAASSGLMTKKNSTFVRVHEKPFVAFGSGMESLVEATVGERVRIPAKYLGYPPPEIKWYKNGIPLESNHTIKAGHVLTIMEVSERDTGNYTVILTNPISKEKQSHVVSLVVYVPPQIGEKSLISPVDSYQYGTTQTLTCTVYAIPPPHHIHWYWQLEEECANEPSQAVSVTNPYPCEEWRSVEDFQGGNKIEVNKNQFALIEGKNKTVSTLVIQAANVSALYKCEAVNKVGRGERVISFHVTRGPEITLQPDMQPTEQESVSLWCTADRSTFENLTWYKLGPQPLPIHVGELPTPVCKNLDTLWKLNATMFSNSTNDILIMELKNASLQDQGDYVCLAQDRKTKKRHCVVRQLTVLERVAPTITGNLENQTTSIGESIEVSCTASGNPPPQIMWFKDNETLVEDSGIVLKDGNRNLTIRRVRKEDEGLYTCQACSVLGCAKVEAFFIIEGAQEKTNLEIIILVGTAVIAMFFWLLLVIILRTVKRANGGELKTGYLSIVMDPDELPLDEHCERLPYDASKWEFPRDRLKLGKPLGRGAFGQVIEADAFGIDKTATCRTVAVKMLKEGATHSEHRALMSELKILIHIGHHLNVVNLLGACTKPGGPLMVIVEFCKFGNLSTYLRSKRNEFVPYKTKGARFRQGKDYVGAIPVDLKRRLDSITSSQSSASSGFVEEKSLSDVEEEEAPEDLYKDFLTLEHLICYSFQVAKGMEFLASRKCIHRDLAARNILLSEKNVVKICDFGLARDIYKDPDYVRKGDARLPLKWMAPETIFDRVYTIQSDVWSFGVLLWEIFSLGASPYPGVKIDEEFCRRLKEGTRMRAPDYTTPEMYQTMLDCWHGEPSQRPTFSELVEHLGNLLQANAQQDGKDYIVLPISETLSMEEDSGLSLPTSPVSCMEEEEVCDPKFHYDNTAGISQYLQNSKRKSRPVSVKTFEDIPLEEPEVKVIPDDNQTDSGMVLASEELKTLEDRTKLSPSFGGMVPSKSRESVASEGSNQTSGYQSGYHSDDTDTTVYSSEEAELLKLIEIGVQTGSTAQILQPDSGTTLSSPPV

SMILES: O=C(CN1CCN(c2nc3ccccc3nc2Cl)CC1)NCc1ccccc1 [Compound 11, N-benzyl-2-(4-(3-chloroquinoxalin-2-yl)piperazin-1-yl)acetamide]
- increase in caspase-3 level compared to untreated cells (caspase-3): 2.3 fold
- Protein Level (Normalized to β-Actin) Caspases-3 (caspase-3; control set to 1, mean ± SEM): 2.32 ± 0.11
- increase of early apoptosis rate compared to control (HepG-2 cells [1]; HepG-2, 9.52 µM): about 9 fold
- increase of late apoptosis compared to control (HepG-2 cells [1]; HepG-2, 9.52 µM): 3 fold
- Necrosis (HepG-2 cells [1]; HepG-2, 9.52 µM, 48 h, control 0.11, mean ± SEM): 0.17 ± 0.01
- Apoptosis, Late (HepG-2 cells [1]; HepG-2, 9.52 µM, 48 h, control 0.13, mean ± SEM): 0.38 ± 0.09
- Apoptosis, Early (HepG-2 cells [1]; HepG-2, 9.52 µM, 48 h, control 4.75, mean ± SEM): 43.60% and 43.60 ± 4.16 %
- effect on HepG-2 necrosis (HepG-2 cells [1]; HepG-2, 9.52 µM, in words): weak effect
- viability at 9.52 µM (HepG-2 cells [1]; Homo sapiens, HepG2, 48 h, read-out: Viable cells): 56 ± 4.19%
- increase in BAX/Bcl-2 ratio compared to control (BAX/Bcl-2 ratio): 4 fold
- Protein Level (Normalized to β-Actin) BAX/Bcl-2 Ratio (BAX/Bcl-2 ratio; control set to 1, mean ± SEM): 4.25 ± 0.47
- selectivity index to HepG-2 (HepG-2 hepatoma cells): 13.57
- increase in P53 expression compared to control (p53; HepG-2, 9.52 µM (IC50 value)): 3 fold
- Protein Level (Normalized to β-Actin) P53 (p53; HepG-2, 9.52 µM, control set to 1, mean ± SEM): 3.07 ± 0.24
- IC50 (MDA breast cancer cells; Homo sapiens, 24 h, read-out: IC50 MDA): 11.5 µM
- selectivity index to MDA (MDA breast cancer cells; WISH versus MDA): 11.22
- IC50 [2]: 12.5 µM
- selectivity ratio at 24 h [3]: 10.4
- BAX protein expression level compared to control (BAX; in words): double increase
- Protein Level (Normalized to β-Actin) BAX (BAX; control set to 1, mean ± SEM): 2.16 ± 0.22
- cell accumulation in the G2/M phase (HepG-2 cells [4]; control 15.16%): 25.22%
- cell accumulation rate at S phase (HepG-2 cells [4]; control 20.14%): 46.10%
- cell accumulation percentage in phase G1 (HepG-2 cells [4]; control 63.18%): 27.37%
- Bcl-2 expression level compared to control (Bcl-2; in words): decreased to half
- Protein Level (Normalized to β-Actin) Bcl-2 (Bcl-2; control set to 1, mean ± SEM): 0.50 ± 0.03
- IC50 (VEGFR-2 kinase): 0.19 µM and 0.192 µM
- IC50 (WISH normal cell line): 129 µM
- IC50 (A549 lung cancer cells; Homo sapiens, A549, 24 h, read-out: IC50 A549): 10.6 µM
- selectivity index to A549 (A549 lung cancer cells; WISH versus A549): 12.18
